Measurements as given in ChEMBL document CHEMBL4513216, “Probing the Open Global Health Chemical Diversity Library for Multistage-Active Starting Points for Next-Generation Antimalarials” (ACS Infect Dis, 2020).

Experiment: Toxicity liver stage against HepG2, at 10uM
Format: cell-based
Parameters: test concentration 10 uM, cell line HepG2-A16-CD81EGFP
Settings: human, HepG2-A16-CD81EGFP cells; read-out: INHIBITION
How it was run: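 Uninfected HepG2-A16-CD81EGFP cells, 3 × 10^3 per well, 1536-well, plated on prespotted compound at 10 μM final, parasite-free screening media added to match infected plates; puromycin 10 μM positive, DMSO 0.5% negative; run in parallel with 48 h PbLuc assay at 37 °C, 5% CO2; viability by CellTiter-Glo luminescence, normalized to controls.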

With `COc1ncc(NS(=O)(=O)c2ccc(F)cc2F)cn1` as the compound, how does the cytotoxicity at 10 µM read?
Its cytotoxicity at 10 µM is -3.96%.

Which cytotoxicity at 10 µM does the source give for `Cc1nccc([C@H]2C[C@@H]3CCN(S(=O)(=O)N(C)C)C[C@H]3O2)n1` here?
The cytotoxicity at 10 µM was -10.8%.

Which cytotoxicity at 10 µM does the source give for `COCCN1C(=O)[C@]2(CC[C@@H]3CN(C(=O)NCC(C)C)C[C@@H]32)N=C1C` here?
Its cytotoxicity at 10 µM is -11.8%.

For `CC(=O)N1CC(C)CN(Cc2ccon2)c2ccccc21` (stereo unspecified), which cytotoxicity at 10 µM is on record?
Its cytotoxicity at 10 µM is 2%.

For `COc1c(C2CCCN2c2ncnc3c2CCC3)c(C)nn1C` (stereo unspecified), which cytotoxicity at 10 µM is on record?
The cytotoxicity at 10 µM was 10.5%.

For `COC(=O)CN(C(=O)c1ccc(Cl)o1)c1cccc(F)c1`, which cytotoxicity at 10 µM is on record?
The cytotoxicity at 10 µM was 6.11%.

With `Cc1ncc2c(n1)CN(c1ncnc3[nH]ccc13)CC2` as the compound, how does the cytotoxicity at 10 µM read?
The cytotoxicity at 10 µM was -8.92%.

For `CCn1cc(C(=O)N2CCCN(c3cccnn3)CC2)c2ccccc21`, which cytotoxicity at 10 µM is on record?
Its cytotoxicity at 10 µM is -0.418%.

Which cytotoxicity at 10 µM does the source give for `O=C(CCn1cccn1)NS(=O)(=O)N1CCCc2ccccc21` here?
The cytotoxicity at 10 µM was 5.65%.

For `O=C(NCCN1CCOCC1)c1cc(-c2ccc(Cl)s2)[nH]n1`, which cytotoxicity at 10 µM is on record?
The cytotoxicity at 10 µM was -6.58%.

Which cytotoxicity at 10 µM does the source give for `CCN1CCN(c2ccc(F)cc2C(C)NCc2ccnn2C)CC1` (stereo unspecified) here?
The cytotoxicity at 10 µM was -8.33%.

Which cytotoxicity at 10 µM does the source give for `Cc1n[nH]c(C2CN(C(=O)c3ccon3)CCO2)n1` (stereo unspecified) here?
The cytotoxicity at 10 µM was -8.27%.

With `Cc1ccc(CN2CCOCC2)cc1NC(=O)c1ccsc1` as the compound, how does the cytotoxicity at 10 µM read?
The cytotoxicity at 10 µM was 3.22%.

Which cytotoxicity at 10 µM does the source give for `COc1ccc(-n2ccc(C(=O)N(CCN(C)C)C(C)C)n2)cc1` here?
The cytotoxicity at 10 µM was -3.29%.

With `Cc1cccc(-c2nnc(C(C)NCCn3cc(C)cn3)o2)c1` (stereo unspecified) as the compound, how does the cytotoxicity at 10 µM read?
Its cytotoxicity at 10 µM is -8.32%.

With `Cc1ccc(CN(C(=O)c2cccc(NC(N)=O)c2)C2CC2)o1` as the compound, how does the cytotoxicity at 10 µM read?
The cytotoxicity at 10 µM was 2.69%.

For `O=C(NCC(F)F)N1CCC(n2ccc(C(F)(F)F)n2)CC1`, which cytotoxicity at 10 µM is on record?
The cytotoxicity at 10 µM was -10.2%.

For `NC(=O)CCN1CCC(C(=O)c2cc(F)ccc2F)CC1`, which cytotoxicity at 10 µM is on record?
The cytotoxicity at 10 µM was -4.89%.

With `COCCn1ccc2cc(NC(C)=O)ccc21` as the compound, how does the cytotoxicity at 10 µM read?
Its cytotoxicity at 10 µM is -12%.

Which cytotoxicity at 10 µM does the source give for `CC(C)Cn1cncc1CNC1CCCNC1` (stereo unspecified) here?
The cytotoxicity at 10 µM was -0.391%.

Which cytotoxicity at 10 µM does the source give for `COc1cccc(CN2CC(=O)N(c3ccccc3C)CC2C)c1OC` (stereo unspecified) here?
The cytotoxicity at 10 µM was 2.24%.

Which cytotoxicity at 10 µM does the source give for `CC(C)c1nccn1C(C)C(=O)NC1Cc2ccccc2C1` (stereo unspecified) here?
Its cytotoxicity at 10 µM is -5.03%.

With `CNc1nc(C(=O)N2CCC3(CCCN(C)C3=O)C2)cs1` (stereo unspecified) as the compound, how does the cytotoxicity at 10 µM read?
Its cytotoxicity at 10 µM is -8.57%.

With `CCc1cnc(C)nc1NC(CC)c1cnn(C)c1` (stereo unspecified) as the compound, how does the cytotoxicity at 10 µM read?
Its cytotoxicity at 10 µM is -11.7%.

For `CSCc1noc(Cn2ncn3cccc3c2=O)n1`, which cytotoxicity at 10 µM is on record?
The cytotoxicity at 10 µM was 4.44%.

Which cytotoxicity at 10 µM does the source give for `O=C(O)[C@@H]1CN(C(=O)CC2CCCC2)C[C@H]1c1ccc(F)cc1` here?
The cytotoxicity at 10 µM was -10.2%.

Which cytotoxicity at 10 µM does the source give for `CC(C(N)=O)N1CCc2onc(-c3cccc(F)c3)c2C1` (stereo unspecified) here?
Its cytotoxicity at 10 µM is 3.38%.

With `CC(C)[C@H]1CN(CCS(C)(=O)=O)C[C@@H]1NC(=O)c1ccc(=O)[nH]c1` as the compound, how does the cytotoxicity at 10 µM read?
The cytotoxicity at 10 µM was 3.06%.

For `Cc1cnn(C2CN(Cc3nc(-c4cccnc4)no3)C2)c1`, which cytotoxicity at 10 µM is on record?
The cytotoxicity at 10 µM was 3.03%.

For `Cc1nc(CN2CCCC2c2c(C)nn(C)c2Cl)oc1C` (stereo unspecified), which cytotoxicity at 10 µM is on record?
The cytotoxicity at 10 µM was -3.33%.

With `c1ccc(-n2cc(CNCC3CCCN3c3cccnn3)nn2)cc1` (stereo unspecified) as the compound, how does the cytotoxicity at 10 µM read?
Its cytotoxicity at 10 µM is -1.47%.

With `CC(C)c1n[nH]c(C2CN(C(=O)c3cc(C(N)=O)cs3)CCO2)n1` (stereo unspecified) as the compound, how does the cytotoxicity at 10 µM read?
The cytotoxicity at 10 µM was 1.17%.

Which cytotoxicity at 10 µM does the source give for `Cc1ncc2c(n1)CN(CC(=O)Nc1cccnc1)CC2` here?
The cytotoxicity at 10 µM was 0.66%.

For `O=C(c1csc(-c2nnc[nH]2)n1)N1CCCCC1Cn1cccn1` (stereo unspecified), which cytotoxicity at 10 µM is on record?
Its cytotoxicity at 10 µM is -4.49%.

Which cytotoxicity at 10 µM does the source give for `Cc1cn2c(n1)CCC(NC(=O)Cn1cncn1)C2` (stereo unspecified) here?
Its cytotoxicity at 10 µM is -3.86%.

With `COCCOc1cccc(CNC(=O)CN2CCN(C)CC2C)c1` (stereo unspecified) as the compound, how does the cytotoxicity at 10 µM read?
Its cytotoxicity at 10 µM is -4.07%.

For `CC(C)c1ncncc1C(=O)N1CCN(Cc2ccsc2)CC1`, which cytotoxicity at 10 µM is on record?
The cytotoxicity at 10 µM was -4.49%.

With `CCc1nc(C2CCCN2C(=O)CCc2cscn2)no1` (stereo unspecified) as the compound, how does the cytotoxicity at 10 µM read?
Its cytotoxicity at 10 µM is -3.12%.

With `Cc1nc(CC(=O)N2CCn3c(nnc3C(C)C)C2)cs1` as the compound, how does the cytotoxicity at 10 µM read?
Its cytotoxicity at 10 µM is -12.3%.

Which cytotoxicity at 10 µM does the source give for `Cc1noc(C)c1CC(=O)N1CCC(Nc2cccnn2)CC1` here?
The cytotoxicity at 10 µM was -15.8%.

With `O=C(NCCc1ccc(F)cc1)NCC(O)c1cccc(F)c1` (stereo unspecified) as the compound, how does the cytotoxicity at 10 µM read?
The cytotoxicity at 10 µM was -1.14%.

Which cytotoxicity at 10 µM does the source give for `Cc1nccn1C1CCCN(C(=O)c2cccc3c2OCO3)C1` (stereo unspecified) here?
The cytotoxicity at 10 µM was -14.1%.

Which cytotoxicity at 10 µM does the source give for `O=C(c1n[nH]c2c1CCN(Cc1nccs1)C2)N1CCCC1` here?
Its cytotoxicity at 10 µM is -10.7%.

Which cytotoxicity at 10 µM does the source give for `Cn1cc(N2CC3(COCCN(Cc4ccsc4)C3)OCC2=O)cn1` (stereo unspecified) here?
Its cytotoxicity at 10 µM is 3.55%.

For `COCCO[C@@H]1CCN(Cc2csc(C)n2)[C@H]1Cc1ccccc1`, which cytotoxicity at 10 µM is on record?
The cytotoxicity at 10 µM was 5.98%.

With `CC(C)NC(=O)N1C[C@@H]2C[C@H](C(=O)NCc3ccccc3)[C@H](C1)O2` as the compound, how does the cytotoxicity at 10 µM read?
The cytotoxicity at 10 µM was -0.594%.
